Measured values from ChEMBL document CHEMBL4431370, “Novel tricyclic poly (ADP-ribose) polymerase-1/2 inhibitors with potent anticancer chemopotentiating activity: Design, synthesis and biological evaluation” (Bioorg Med Chem, 2016).

Assays:
[1] = system: MDA-MB-468; assay: Growth inhibition of human MDA-MB-468 cells at 100 uM after 72 hrs by SRB assay; type: functional; details: for inhibition of growth at 100 µM: Homo sapiens, MDA-MB-468, 72 h, read-out: GI
Summary of the method: (§1)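 SRB read-out on adherent cells seeded in 96-well plates. Single-agent exposure at 100 μM for 72 h. Cells fixed in trichloroacetic acid for 1 h at 4 °C, stained with 0.4% (w/v) SRB for 20 min at room temperature, washed with 1% acetic acid. Bound dye solubilized in 10 mM Tris, absorbance read at 540 nm. Percent proliferation inhibition reported; means of two independent experiments.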

[2] = target: T1, Poly [ADP-ribose] polymerase 1 (Homo sapiens, UniProt P09874); assay: Inhibition of PARP-1 (unknown origin) after 1 hr in presence of NAD+/biotinylated NAD+/slDNA by ELISA
[3] = system: SW-620; assay: Growth inhibition of human SW620 cells after 72 hrs by SRB assay; type: functional, cell-based
[4] = target: Poly [ADP-ribose] polymerase 2 (Homo sapiens, UniProt Q9UGN5); assay: Inhibition of PARP-2 (unknown origin) after 1 hr in presence of NAD+/biotinylated NAD+/slDNA by ELISA
[5] = system: MDA-MB-468; assay: Growth inhibition of human MDA-MB-468 cells after 72 hrs by SRB assay; type: functional, cell-based
[6] = system: SW-620; assay: Growth inhibition of human SW620 cells at 100 uM after 72 hrs by SRB assay; type: functional; details: for inhibition of growth at 100 µM: Homo sapiens, SW-620, 72 h, read-out: GI; summary of the method: as §1
[7] = target: T1, Poly [ADP-ribose] polymerase 1; assay: Inhibition of PARP-1 (unknown origin) at 100 nM after 1 hr in presence of NAD+/biotinylated NAD+/slDNA by ELISA
Summary of the method: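 Histone-coated wells (20 μg/mL in PBS pH 7.4, 4 °C overnight). Reaction buffer 50 mM Tris, 2 mM MgCl2, pH 8.0, with 100 μM NAD+, 25 μM biotinylated NAD+ and 200 nM slDNA. Started with PARP-1 (50 ng/well), 1 h at 30 °C. Detection by streptavidin-HRP for 30 min at 30 °C, then H2O2/luminol in citrate buffer pH 5.4, luminescence read. Inhibition % = (control−treated)/control ×100.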

[8] = target: T1, Poly [ADP-ribose] polymerase 1; details: MDA-MB-468
[9] = target: T1, Poly [ADP-ribose] polymerase 1
[10] = target: T1, Poly [ADP-ribose] polymerase 1; details: A549

Chain of Poly [ADP-ribose] polymerase 2 (Q9UGN5 whole entry): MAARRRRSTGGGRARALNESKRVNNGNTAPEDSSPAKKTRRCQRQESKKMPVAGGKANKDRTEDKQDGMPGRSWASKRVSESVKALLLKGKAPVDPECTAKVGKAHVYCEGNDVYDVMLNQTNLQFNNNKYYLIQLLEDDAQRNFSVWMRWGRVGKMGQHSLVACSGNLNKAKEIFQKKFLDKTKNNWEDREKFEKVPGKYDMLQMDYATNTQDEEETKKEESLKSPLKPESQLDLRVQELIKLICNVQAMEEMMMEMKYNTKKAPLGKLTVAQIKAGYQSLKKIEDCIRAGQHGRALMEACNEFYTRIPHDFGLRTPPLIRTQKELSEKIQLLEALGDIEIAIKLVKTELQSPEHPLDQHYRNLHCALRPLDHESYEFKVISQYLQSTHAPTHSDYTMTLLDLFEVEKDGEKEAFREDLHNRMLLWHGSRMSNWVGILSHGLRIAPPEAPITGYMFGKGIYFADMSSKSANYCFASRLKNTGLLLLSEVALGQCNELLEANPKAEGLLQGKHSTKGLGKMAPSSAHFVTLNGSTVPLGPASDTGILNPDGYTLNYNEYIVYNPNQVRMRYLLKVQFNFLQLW
T1 sequence (P09874 whole entry): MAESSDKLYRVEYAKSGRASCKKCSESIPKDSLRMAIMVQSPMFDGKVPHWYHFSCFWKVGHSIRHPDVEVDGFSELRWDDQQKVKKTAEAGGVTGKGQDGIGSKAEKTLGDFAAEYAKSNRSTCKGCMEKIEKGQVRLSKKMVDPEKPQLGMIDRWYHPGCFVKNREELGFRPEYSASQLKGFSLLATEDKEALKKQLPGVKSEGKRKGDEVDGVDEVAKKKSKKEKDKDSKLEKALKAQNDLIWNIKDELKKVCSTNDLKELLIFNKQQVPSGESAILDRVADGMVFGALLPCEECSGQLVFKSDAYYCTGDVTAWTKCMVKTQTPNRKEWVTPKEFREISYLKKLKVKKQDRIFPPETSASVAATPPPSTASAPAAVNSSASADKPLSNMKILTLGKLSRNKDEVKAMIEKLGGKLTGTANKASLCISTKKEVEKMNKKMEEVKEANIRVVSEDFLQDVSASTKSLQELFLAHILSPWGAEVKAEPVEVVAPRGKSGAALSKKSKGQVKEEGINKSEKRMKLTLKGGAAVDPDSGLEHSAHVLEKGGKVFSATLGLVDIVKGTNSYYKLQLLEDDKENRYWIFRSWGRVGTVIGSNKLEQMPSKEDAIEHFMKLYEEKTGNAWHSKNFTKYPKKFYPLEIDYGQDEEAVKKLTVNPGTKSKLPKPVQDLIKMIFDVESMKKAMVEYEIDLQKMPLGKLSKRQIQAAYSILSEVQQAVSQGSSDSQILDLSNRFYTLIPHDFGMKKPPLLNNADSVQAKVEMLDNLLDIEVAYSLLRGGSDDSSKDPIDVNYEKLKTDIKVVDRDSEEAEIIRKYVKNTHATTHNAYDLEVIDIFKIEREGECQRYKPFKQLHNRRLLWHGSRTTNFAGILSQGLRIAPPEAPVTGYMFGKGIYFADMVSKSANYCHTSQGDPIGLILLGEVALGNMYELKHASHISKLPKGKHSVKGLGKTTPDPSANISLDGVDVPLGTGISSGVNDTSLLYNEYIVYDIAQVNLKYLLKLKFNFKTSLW

| SMILES | inhibition of growth at 100 µM [1] | IC50 [2] | inhibition of growth at 100 µM [6] | further results |
| --- | --- | --- | --- | --- |
| CC(C)CN1CCC(c2nc3cncc4c3n2CCNC4=O)CC1 | 53% | 0.028 µM | 77% | EC50 ([3]; Homo sapiens, SW-620, 72 h): 52.6 µM; IC50 [4]: 0.0077 µM; EC50 ([5]; Homo sapiens, MDA-MB-468, 72 h): 18.9 µM |
| CN(C)Cc1ccc(-c2nc3cncc4c3n2CCNC4=O)cc1 | – | 0.028 µM | – | – |
| O=C1NCCn2c(C3CCN(C(=O)c4ccc(Cl)cc4)CC3)nc3cncc1c32 | – | – | – | inhibition [7]: < 10% |
| O=C1NCCn2c(C3CCNCC3)nc3cncc1c32 | 32% | 0.054 µM | 25% | – |
| CC(C)N1CCC(c2nc3cncc4c3n2CCNC4=O)CC1 | – | 0.092 µM | – | – |
| CC(C)(C)NCc1ccc(-c2nc3cncc4c3n2CCNC4=O)cc1 | – | 0.075 µM | – | – |
| O=C1NCCn2c(C3CCN(C(=O)c4cccc(Cl)c4)CC3)nc3cncc1c32 | – | – | – | inhibition [7]: < 10% |
| O=C1NCCn2c(-c3ccc(CN4CCCCC4)cc3)nc3cncc1c32 | – | 0.029 µM | – | – |
| CN1CCN(c2ccc(-c3nc4cncc5c4n3CCNC5=O)cc2)CC1 | – | 0.139 µM | – | – |
| CCCN1CCC(c2nc3cncc4c3n2CCNC4=O)CC1 | 30% | 0.019 µM | 41% | – |
| CCNCc1ccc(-c2nc3cncc4c3n2CCNC4=O)cc1 | 82% | 0.011 µM | 94% | EC50 ([3]; Homo sapiens, SW-620, 72 h): 23.6 µM; IC50 [4]: 0.0099 µM; EC50 ([5]; Homo sapiens, MDA-MB-468, 72 h): 4.6 µM |
| C[C@]1(c2nc3c(C(N)=O)cccc3[nH]2)CCCN1 [VELIPARIB] | – | – | – | growth inhibition (GI) [1]: 69%; EC50 ([3]; sw-620): 27.1 µM; PF50 [8]: 1.2; PF50 [9]: 3.1; EC50 ([5]; mda-mb-468): 43 µM; PF50 [10]: 1.5; growth inhibition (GI) [6]: 95% |
| CNCc1ccc(-c2nc3cncc4c3n2CCNC4=O)cc1 | 71% | 0.013 µM | 80% | EC50 ([3]; Homo sapiens, SW-620, 72 h): 89 µM; IC50 [4]: 0.0072 µM; EC50 ([5]; Homo sapiens, MDA-MB-468, 72 h): 81.4 µM |
| O=C1NCCn2c(C3CCN(C(=O)C4CC4)CC3)nc3cncc1c32 | – | – | – | inhibition [7]: < 10% |
| CC(C)NCc1ccc(-c2nc3cncc4c3n2CCNC4=O)cc1 | – | 0.058 µM | – | – |
| O=C1NCCn2c(-c3ccc(N4CCNCC4)cc3)nc3cncc1c32 | 57% | 0.02 µM | 15% | IC50 [4]: 0.0055 µM; EC50 ([5]; Homo sapiens, MDA-MB-468, 72 h): 94 µM |
| CCCCN1CCC(c2nc3cncc4c3n2CCNC4=O)CC1 | 47% | 0.021 µM | 67% | EC50 ([3]; Homo sapiens, SW-620, 72 h): 95 µM |
| CC(=O)N1CCC(c2nc3cncc4c3n2CCNC4=O)CC1 | – | – | – | inhibition [7]: < 10% |
| O=C1NCCn2c(C3CCN(Cc4ccccc4)CC3)nc3cncc1c32 | – | 0.103 µM | – | – |
| O=C1NCCn2c(-c3ccccc3)nc3cncc1c32 | – | 0.11 µM | – | – |
| O=C1NCCn2c(C3CCN(C(=O)c4ccccc4Cl)CC3)nc3cncc1c32 | – | – | – | inhibition [7]: < 10% |
| O=C1NCCn2c(-c3ccc(CN4CCCC4)cc3)nc3cncc1c32 | – | 0.02 µM | – | – |
| O=C1NCCn2c(C3CCN(C(=O)c4ccccc4)CC3)nc3cncc1c32 | – | – | – | inhibition [7]: < 10% |
